# Experimental data taken from ChEMBL document CHEMBL1782036, “Atovaquone derivatives as potent cytotoxic and apoptosis inducing agents” (Bioorg Med Chem Lett, 2009).
# The source made the active and inactive calls. The calls are words filed in the database; no cut-off is given here.
# Key:
# DU-145 [1] = experiment: Growth inhibition of human DU145 cells after 72 hrs by MTT assay; assay type: functional, cell-based; settings: DU-145, 72 h
# Method in brief: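 Du145 human prostate carcinoma cells were screened by MTT cell-growth inhibition assay. IC50 values are means of three experiments.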
# DU-145 [2] = experiment: Induction of apoptosis in human DU145 cells at 10 uM after 72 hrs by AnnexinV conjugated 7- AAD staining by flow cytometry; assay type: functional, cell-based
# Method in brief: (§1)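 Du145 cells were treated for 72 h and stained with Annexin V conjugate plus 7-AAD. Flow cytometry read PS externalization and membrane integrity, scoring cells as live (double negative), early apoptotic, or late apoptotic/necrotic (double positive). Untreated cells served as the control.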
# IMR-90 = experiment: Antiproliferative activity against human IMR90 cells after 72 hrs by MTT assay; assay type: cell-based; settings: IMR-90, 72 h
# A549 = experiment: Antiproliferative activity against human A549 cells after 72 hrs by MTT assay; assay type: functional, cell-based; settings: A549, 72 h
# HeLa = experiment: Antiproliferative activity against human HeLa cells after 72 hrs by MTT assay; assay type: functional, cell-based
# HepG2 = experiment: Antiproliferative activity against human HepG2 cells after 72 hrs by MTT assay; assay type: functional, cell-based; settings: HepG2, 72 h
# HT-1080 = experiment: Antiproliferative activity against human HT1080 cells after 72 hrs by MTT assay; assay type: functional, cell-based; settings: HT-1080, 72 h
# HT-29 = experiment: Antiproliferative activity against human HT-29 cells after 72 hrs by MTT assay; assay type: functional, cell-based; settings: HT-29, 72 h
# KB = experiment: Antiproliferative activity against human KB cells after 72 hrs by MTT assay; assay type: functional, cell-based
# [3] = Antiproliferative activity against human L78 cells after 72 hrs by MTT assay; assay type: functional, cell-based; settings: L78, 72 h
# MCF7 = experiment: Antiproliferative activity against human MCF7 cells after 72 hrs by MTT assay; assay type: functional, cell-based; settings: MCF7, 72 h
# MOLT-4 = experiment: Antiproliferative activity against human MOLT4 cells after 72 hrs by MTT assay; assay type: functional, cell-based; settings: MOLT-4, 72 h
# OS-RC-2 = experiment: Antiproliferative activity against human OS-RC2 cells after 72 hrs by MTT assay; assay type: functional, cell-based; settings: OS-RC-2, 72 h
# SGC-7901 = experiment: Antiproliferative activity against human SGC7901 cells after 72 hrs by MTT assay; assay type: functional, cell-based; settings: SGC-7901, 72 h
# U-251 = experiment: Antiproliferative activity against human U251 cells after 72 hrs by MTT assay; assay type: functional, cell-based; settings: U-251, 72 h
# DU-145 [4] = experiment: Induction of apoptosis in human DU145 cells at 5 uM after 72 hrs by AnnexinV conjugated 7- AAD staining by flow cytometry; assay type: functional, cell-based; method in brief: as §1
# DU-145 [5] = experiment: Induction of apoptosis in human DU145 cells assessed as caspase-9 activation at 1 to 10 uM after 24 hrs by Western blot analysis; assay type: functional, cell-based
# Method in brief: (§2)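 Du145 lysates from dose-ranging treatment were analysed by Western blot for activation of caspase 9 and caspase 3.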
# DU-145 [6] = experiment: Induction of apoptosis in human DU145 cells assessed as caspase-3 activation at 1 to 10 uM after 24 hrs by Western blot analysis; assay type: functional, cell-based; method in brief: as §2
# DU-145 [7] = experiment: Induction of chromatin condensation in human DU145 cells at 20 uM by Hoechst 33342 staining by fluorescent microscopy; assay type: functional, cell-based
# Method in brief: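 Du145 cells were exposed for 24 h, with 0.2% DMSO as the vehicle control. Nuclei were stained with Hoechst 33342 and viewed by fluorescence microscopy at 100× for chromatin condensation and nuclear shrinkage.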
# DU-145 [8] = experiment: Induction of apoptosis in human DU145 cells at 10 uM assessed as live cell level after 72 hrs by AnnexinV conjugated 7- AAD staining by flow cytometry; assay type: functional; method in brief: as §1
# DU-145 [9] = experiment: Induction of apoptosis in human DU145 cells at 10 uM assessed as early apoptosis level after 72 hrs by AnnexinV conjugated 7- AAD staining by flow cytometry; assay type: functional; method in brief: as §1
# DU-145 [10] = experiment: Induction of apoptosis in human DU145 cells at 10 uM assessed as dead cell level after 72 hrs by AnnexinV conjugated 7- AAD staining by flow cytometry; assay type: functional
# Method in brief: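 Du145 human prostate carcinoma cells exposed to compound for 72 h, then stained with Annexin V and 7-AAD and analysed by flow cytometry. Annexin V detects phosphatidylserine externalised to the outer membrane leaflet, and 7-AAD enters only membrane-compromised cells. Dead cells were those positive for both stains. Untreated cells served as control.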
compound,measurement,setting,value
O=C1C=C(N2CCN(c3ccccc3)CC2)C(=O)c2c(O)cccc21,IC50,DU-145 [1],2.8 µM
same,Activity,DU-145 [2],Active
same,IC50,IMR-90,> 50 µM
same,IC50,A549,4.2 µM
same,IC50,HeLa,6.9 µM
same,IC50,HepG2,5.4 µM
same,IC50,HT-1080,8.2 µM
same,IC50,HT-29,2.9 µM
same,IC50,KB,7 µM
same,IC50,[3],3.6 µM
same,IC50,MCF7,5.2 µM
same,IC50,MOLT-4,> 50 µM
same,IC50,OS-RC-2,1.5 µM
same,IC50,SGC-7901,3.7 µM
same,IC50,U-251,6.1 µM
same,Activity,DU-145 [4],Active
same,Activity,DU-145 [5],Dose-dependent effect
same,Activity,DU-145 [6],Dose-dependent effect
same,Activity,DU-145 [7],Active
same,Activity,DU-145 [8],2.8%
same,Activity,DU-145 [9],37.6%
same,Activity,DU-145 [10],58%
